# MsrA act = activates bovine MsrA enzyme; activation, % at 10.6 µM; purified bovine MsrA, absorbance read-out; actives 0.3% (n = 360,000); AID 602163; in the data active = activation above about 7.5%;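 also: 0% = vehicle and 100% = reference activator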
# MIN6 prolif = inducers of beta-cell replication in MIN6 cells. MIN6 cells proliferation, ATPlite luminescence, 48 h; cells starved in 0.2% serum; 100% = growth in 10% serum. proliferation, % at 10 µM. actives 0.29% (n = 330,000). AID 2380;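 active = compounds whose signal lies at least 3.5 SD above the mean of all wells on their plate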;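 also: 0% = DMSO-treated cells in low-serum medium and 100% = 10% serum control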
# MsrA inhibitor = inhibitors of bovine MsrA; purified bovine MsrA, absorbance read-out; inhibition, % at 15.5 µM; actives 0.75% (n = 360,000);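 also: 0% = vehicle wells with enzyme and 100% = reference inhibitor wells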
# DAGLB inhibitor = blocks human DAGLB lipase activity. Q8NCG7. HEK293T DAGLB membrane lysate, EnzChek fluorogenic substrate. inhibition, % at 5.17 µM. actives 0.059% (n = 340,000); in the data active = inhibition above about 34%;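 also: 0% = enzyme with vehicle and 100% = wells lacking enzyme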
# Target sequence (Q8NCG7 whole entry, looked up): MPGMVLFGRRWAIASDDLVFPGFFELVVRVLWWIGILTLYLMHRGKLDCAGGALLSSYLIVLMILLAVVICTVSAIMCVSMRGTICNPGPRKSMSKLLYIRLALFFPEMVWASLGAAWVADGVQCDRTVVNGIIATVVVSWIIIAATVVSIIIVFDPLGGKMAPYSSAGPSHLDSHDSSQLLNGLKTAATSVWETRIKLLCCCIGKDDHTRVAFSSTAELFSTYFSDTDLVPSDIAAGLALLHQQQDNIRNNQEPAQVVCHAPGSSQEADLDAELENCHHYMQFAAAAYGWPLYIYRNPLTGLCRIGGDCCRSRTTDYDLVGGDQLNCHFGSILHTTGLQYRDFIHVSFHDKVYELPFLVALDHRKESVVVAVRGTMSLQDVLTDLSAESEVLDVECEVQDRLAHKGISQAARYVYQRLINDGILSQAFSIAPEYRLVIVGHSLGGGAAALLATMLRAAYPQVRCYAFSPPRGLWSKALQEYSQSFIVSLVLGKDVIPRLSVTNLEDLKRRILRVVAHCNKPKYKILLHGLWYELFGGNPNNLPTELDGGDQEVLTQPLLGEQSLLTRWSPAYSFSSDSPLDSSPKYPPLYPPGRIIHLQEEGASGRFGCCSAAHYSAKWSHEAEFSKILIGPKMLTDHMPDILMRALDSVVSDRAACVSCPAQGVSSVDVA
# MT1-MMP act inh = MT1-MMP (human) activation inhibition. AID 651647. GFP/RFP ratio change, % at 20 µM. P50281. HT1080 RFP-PRO-GFP cells, GFP/RFP ratio fluorescence, overnight; percent of plate control window, DMSO zero. actives 0.061% (n = 360,000);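 active = GFP/RFP ratio change of at least 30% with cell ATP level not reduced by more than half and red fluorescence within 50% of control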
#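 Material: RFP-PRO-GFP reporter HT1080 cells. Dosing: single-point 20 µM compound, 1% DMSO. Controls: DMSO and RFP-L50D-GFP cell wells. Timing: cells overnight before dosing, compound overnight, 37 °C, 5% CO2. Measure: GFP/RFP fluorescence ratio.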
# SKN-1 inh = blocks SKN-1 activity in C. elegans; C. elegans VP596 Pgst-4::GFP/RFP ratio, acrylamide-induced, 24 h; inhibition, % at 21.8 µM; actives 0.49% (n = 360,000);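 active = interference check ratio from 0.5 to 1.5 plus GFP to RFP signal ratio inhibition reaching or exceeding a fixed threshold, cut at about 30% in these data, passing the limit was not always enough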
# MsrA conf = bovine MsrA inhibition, confirmed. actives 41% (n = 2,300). purified bovine MsrA, absorbance read-out. shares compounds with MsrA inhibitor. inhibition, % at 15.5 µM. AID 651822;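 also: coupled to thioredoxin reductase with NADPH and selenocystamine and DMSO as substrate; 0% = vehicle only and 100% = full effect of reference inhibitor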
# Starred values were filed as active, the others as inactive; / = no result given. Compounds with a hit are over-represented: about 1.8% of the library has one in this group of screens. Rule as the data show it, unless noted: active = inhibition above about 4.5%; inactive = the rest.
SMILES,MsrA act,MIN6 prolif,MsrA inhibitor,DAGLB inhibitor,MT1-MMP act inh,SKN-1 inh,MsrA conf
Cc1ccnc(N2C(=O)c3cccc4c([N+](=O)[O-])ccc(c34)C2=O)c1,0,-4,12*,-10,-289,-7,8.6*
O=C(CNC(=O)c1ccco1)N=Nc1c(O)[nH]c2ccc([N+](=O)[O-])cc12,-2,-2,5.8*,8,3,-1,2
Oc1ccc(/C=N/Nc2nc(N3CCCC3)nc(N3CCCC3)n2)cc1O,-8,-4,4,2,1,-1,/
CCOc1ccc(C(=O)N/N=C/c2ccc(-c3ccc(S(=O)(=O)Nc4ncccn4)cc3)o2)cc1,-6,5,6.0*,4,5,2,4.9*
CC1(C)CC(=O)C=C(C2CC2)C1=O,/,/,0,/,/,/,/
c1ccc(CSc2n[nH]c(-c3ccco3)n2)cc1,-9,-2,0,-3,-5,-31,/
O=c1nc(-c2ccccc2)c2cc(Br)ccc2[nH]1,-13,-1,0,-2,5,0,/
O=C(O)CC1SC(N/N=C/c2ccc(Br)cc2)NC1=O (stereo not drawn),-6,-3,4.9*,-2,-1,-3,2
CN(C)c1ccc(/C=N/NC(=O)CNC(=O)c2ccc3c(c2)OCCO3)cc1,-10,0,5.1*,2,3,-2,5.1*
O=[N+]([O-])c1ccc(Nc2ccccc2)c2nonc12,4,-1,5.8*,27,-35,35*,4
CCc1ccc[n+](-c2[nH]c(=O)sc2/C=N/NC([S-])=Nc2ccccc2)c1,-5,0,6.5*,-6,-82,-18,1
Cc1ccc(S(=O)(=O)N(C)/N=C/c2ccc(N(C)C)cc2)cc1,-2,0,6.1*,-4,3,-3,2
O=C(O)/C(=C\c1ccc(-c2ccc(F)cc2)o1)c1ccccc1,-10,/,4.7*,3,-9,6,3
Nc1ccc(-c2nc3ncccc3o2)c(O)c1,-7,-1,9.8*,-2,-4,-13,7.2*
N#CC1=C(N)Oc2c(O)cc3ccccc3c2C1c1ccsc1 (stereo not drawn),-4,-4,8.5*,1,-2,13,10*
CC1(C)Cc2nc(N3CCCC3)c(C#N)cc2CO1,-11,-1,8.7*,1,-2,-7,5.4*
COC(=O)[C@]12C[C@H](CC(=O)N3CCN(C(=O)C4CC4)CC3)C(=O)N(Cc3ccc4c(c3)OCO4)C1=C[C@H](COCc1ccccc1)O[C@@H]2C,/,/,0,/,/,/,/
O=C1CC(C(=O)Nc2ccc(Cl)cc2)S/C(=N\N=C\c2ccco2)N1 (stereo not drawn),-5,-2,5.6*,4,8,-2,4
O=C(/C=C/c1ccc(O)c(O)c1)NC(=O)c1ccccc1O,-6,-4,6.3*,3,-6,9,4
C[C@@H]1CN([C@H](C)CO)C(=O)CCCn2cc(nn2)CO[C@H]1CN(C)S(=O)(=O)c1ccc(Cl)cc1,/,/,0,/,/,/,/
CCOc1cc(/C=N/NC(=O)c2cc(C)[nH]n2)ccc1OC(=O)c1ccc([N+](=O)[O-])cc1,/,-4,/,/,/,/,/
CC1CCc2c(sc(NC(=O)c3ccco3)c2C(=O)O)C1 (stereo not drawn),-3,0,5.8*,7,-4,13,4.7*
Cc1ccc(C(=O)NC2CCCC2)cc1S(=O)(=O)N1CCCCC1,-3,-1,0,-1,1,7,/
CCC1CN(C(=O)N2CCC(C(=O)NCCc3ccccc3)CC2)c2ccccc2O1 (stereo not drawn),-6,1,0,-2,1,7,/
N#CC(C(=O)c1ccco1)c1ccccn1 (stereo not drawn),-8,1,5.9*,-2,1,3,4
SMILES,MsrA act,MIN6 prolif,MsrA inhibitor,DAGLB inhibitor,MT1-MMP act inh,SKN-1 inh,MsrA conf
CSc1ccc(/C=N/NC(=O)c2ccccc2Cl)cc1,-8,-4,5.8*,0,4,-7,4
CC1CC(C)C[N+](=C2C=C(N3CCCC3)CC(C)(C)C2)C1 (stereo not drawn),-10,/,5.8*,2,-14,-6,4
Cc1cccc(-c2cccc3[nH]c4c(c23)CCN2C(=O)[C@H]3[C@H](C)ON(C)[C@H]3C[C@@H]42)c1,/,/,0,/,/,/,/
CCOc1cc(C)cc2oc(=O)cc(-c3ccccc3)c12,-1,1,6.5*,-9,-6,28,5.1*
COc1cccc(N/N=C(\C#N)S(=O)(=O)C(C)(C)C)c1,-14,2,4.7*,/,0,-5,2
COc1ccc(/C=N/N=C2/NC(=O)CC(C(=O)O)S2)cc1 (stereo not drawn),-7,-3,5.0*,0,-1,7,4
CCN(CC)c1ccc(C(=O)c2ccccc2C(=O)O)c(O)c1,-4,0,4.7*,2,11,31,4.8*
CC1(C)CC(N2CCN(c3ccccc3)CC2)=CC(=[N+]2CCCC2)C1,-5,-5,5.5*,-3,-5,3,5.0*
COCCCNC(=O)C[C@H]1C[C@@]2(C(=O)OC)C(=C[C@H](C(C)(C)C)O[C@@H]2C)N(CCc2ccc(OC)c(OC)c2)C1=O,/,/,0,/,/,/,/
Oc1ccc(/C=N/NC(=S)Nc2cccnc2)c(O)c1,-5,-7,7.0*,2,-7,-9,5.2*
COC(=O)CN1C(=S)N(c2ccc(Cl)cc2)C(=O)C1CC(=O)Nc1ccc(Cl)cc1 (stereo not drawn),3,-4,0,-3,2,19,/
CCN(c1ccccc1)S(=O)(=O)c1cccc(C(=O)N(C)CCOc2ccccc2)c1,2,-5,0,-1,3,0,/
O=c1cccc(-c2ccc3ccccc3c2)o1,/,/,5.0*,/,0,-10,3
CCS(=O)(=O)N1CCN(c2ccc([N+](=O)[O-])c(NCc3cccnc3)c2)CC1,-14,1,5.4*,1,-1,2,2
COC(=O)C1=C(C)N(C)C(=NCC2CC2)NC1c1ccccc1C(F)(F)F (stereo not drawn),/,/,0,/,/,/,/
O=Cc1ccc2oc3nc4n(c(=O)c3c(=O)c2c1)CCCS4,-3,0,6.6*,1,-1,-6,5
COc1ccccc1-n1nnnc1SCC(=O)N1CCCC1=O,-6,-1,-1,-3,-4,-9,/
COC(=O)C1=C(C)N(Cc2ccc(C(F)(F)F)cc2)C(=NCc2ccccc2)NC1c1ccc(Cl)cc1 (stereo not drawn),/,/,-1,/,/,/,/
COc1cccc(NC(=O)COC(=O)Cn2c(C)csc2=O)c1,-3,-6,0,-1,0,-12,/

# Screening results (PubChem)
